Reference: ChEMBL document CHEMBL3414565, “Discovery of novel AHLs as potent antiproliferative agents” (Eur J Med Chem, 2015)

Experiments:
SMMC-7721 = assay: Cytotoxicity against human SMMC7721 cells after 72 hrs by MTT assay; type: functional, cell-based; settings: SMMC-7721, 72 h
Method in brief: (§1)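 Cells were grown in RPMI1640 and seeded at 5 × 10^3 cells/well, then left 24 h at 37 °C. Medium was replaced with fresh medium holding a range of compound concentrations, from 10 mM DMSO stocks with final DMSO at most 0.1%. Exposure lasted 72 h. MTT (5 mg/mL) was added for 4 h at 37 °C, formazan was dissolved in DMSO and A570 was read. IC50 came from dose-response curves as mean ± SD of three independent experiments.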

MCF7 [1] = assay: Induction of apoptosis in human MCF7 cells assessed as viable cells at 4 uM after 24 hrs by annexin V-FITC/propidium iodide staining-based flow cytometry (reference value: 87.1%); type: functional; settings: MCF7, 24 h, read-out: Activity
Method in brief: (§2)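 MCF-7 cells were plated at 5.0 × 10^6 cells/mL and held 12 or 24 h at 37 °C. Exponentially growing cells then received complete medium (blank) or compound at 0, 2, 4 or 8 for 12 or 24 h. Harvested cells were stained with Annexin V-FITC/PI and analysed by flow cytometry. Quadrants were scored as live, early apoptotic (annexin+/PI−), late apoptotic (double positive) and damaged (PI+ only).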

MGC-803 = assay: Cytotoxicity against human MGC803 cells after 72 hrs by MTT assay; type: functional, cell-based; settings: MGC-803, 72 h; method in brief: as §1
[2] = Cytotoxicity against human GES-1 cells after 72 hrs by MTT assay; type: cell-based; settings: GES1, 72 h
MCF7 [3] = assay: Cell cycle arrest in human MCF7 cells assessed as accumulation at G2/M phase at 2 to 8 uM by propidium iodide staining-based flow cytometry; type: functional; settings: TDE = time-dependent effect
MCF7 [4] = assay: Cell cycle arrest in human MCF7 cells assessed as accumulation at G2/M phase at 2 uM after 24 hrs by propidium iodide staining-based flow cytometry (reference value: 16.27%); type: functional
MCF7 [5] = assay: Induction of apoptosis in human MCF7 cells assessed as late apoptotic cells at 4 uM after 12 hrs by annexin V-FITC/propidium iodide staining-based flow cytometry (reference value: 2.7%); type: functional; method in brief: as §2
MCF7 [6] = assay: Cell cycle arrest in human MCF7 cells assessed as accumulation at G1/G0 phase at 8 uM after 24 hrs by propidium iodide staining-based flow cytometry (reference value: 46.77%); type: functional
MCF7 [7] = assay: Induction of apoptosis in human MCF7 cells assessed as late apoptotic cells at 8 uM after 12 hrs by annexin V-FITC/propidium iodide staining-based flow cytometry (reference value: 2.7%); type: functional; method in brief: as §2
MCF7 [8] = assay: Cell cycle arrest in human MCF7 cells assessed as accumulation at S phase at 8 uM after 12 hrs by propidium iodide staining-based flow cytometry (reference value: 26.65%); type: functional
MCF7 [9] = assay: Cell cycle arrest in human MCF7 cells assessed as accumulation at G1/G0 phase at 4 uM after 24 hrs by propidium iodide staining-based flow cytometry (reference value: 46.77%); type: functional
MCF7 [10] = assay: Cytotoxicity against human MCF7 cells after 72 hrs by MTT assay; type: functional, cell-based; settings: MCF7, 72 h; method in brief: as §1
MCF7 [11] = assay: Cell cycle arrest in human MCF7 cells assessed as accumulation at G2/M phase at 4 uM after 12 hrs by propidium iodide staining-based flow cytometry (reference value: 16.53%); type: functional
MCF7 [12] = assay: Induction of apoptosis in human MCF7 cells assessed as late apoptotic cells at 4 uM after 24 hrs by annexin V-FITC/propidium iodide staining-based flow cytometry (reference value: 2.1%); type: functional; method in brief: as §2
[13] = Cytotoxicity against human EC9706 cells after 72 hrs by MTT assay; type: functional, cell-based; settings: EC9706, 72 h; method in brief: as §1
MCF7 [14] = assay: Induction of apoptosis in human MCF7 cells assessed as early apoptotic cells at 4 uM after 24 hrs by annexin V-FITC/propidium iodide staining-based flow cytometry (reference value: 4.5%); type: functional; method in brief: as §2
MCF7 [15] = assay: Cell cycle arrest in human MCF7 cells assessed as accumulation at G2/M phase at 2 uM after 12 hrs by propidium iodide staining-based flow cytometry (reference value: 16.53%); type: functional
MCF7 [16] = assay: Cell cycle arrest in human MCF7 cells assessed as accumulation at G2/M phase at 4 uM after 24 hrs by propidium iodide staining-based flow cytometry (reference value: 16.27%); type: functional

Work on `O=C(CSC(=S)N[C@H]1CCOC1=O)Nc1ccc(C(=O)/C=C/c2ccccc2Cl)cc1` yielded an IC50 (SMMC-7721) of 20.4 µM, a viability at 4 µM (MCF7 [1]) of 69.3% and an IC50 (MGC-803) of 12.3 µM. The IC50 [2] was 23.5 µM, the Activity (MCF7 [3]) was “tde” and the Activity (MCF7 [4]) was 26.69%. The Activity (MCF7 [5]) was 1.7%, the Activity (MCF7 [6]) was 14.45% and the Activity (MCF7 [7]) was 1.6%. The Activity (MCF7 [8]) was 25.84%, the Activity (MCF7 [9]) was 39.43% and the IC50 (MCF7 [10]) was 5.57 µM. The Activity (MCF7 [11]) was 20.51%, the Activity (MCF7 [12]) was 3% and the IC50 [13] was 34.1 µM. The Activity (MCF7 [14]) was 23.6%, the Activity (MCF7 [15]) was 18.26% and the Activity (MCF7 [16]) was 47.37%.
